We go through five molecules from publication PMC3540799 (NeuroImage, 2012).

Where two headings read alike, the source gives them in different places.

One data set deals with HDAC class IIa enzymes. In words: SAHA-mediated dose-dependent inhibition of [18F]FAHA accumulation in the brain. In kind it is in vivo, rhesus macaques. Conditions: pretreatment with increasing doses of SAHA; blood plasma.
The conditions of data set [1]: cited from earlier work.
The nature of data set [2]: Dynamic PET/CT/MRI of the brain with compartmental pharmacokinetic modeling. In kind it is in vivo, rhesus macaques. Conditions: for k1 (influx rate constant) / k2 (efflux rate constant) / k3 rate constant: baseline. Put shortly: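 Four rhesus macaques (2 male, 2 female): atropine 0.04 mg/kg i.m., ketamine 10–15 mg/kg i.m., isoflurane 1–3% in oxygen; i.v. tracer via saphenous vein. Baseline dynamic PET with the 18F-labelled HDAC substrate and, separately, its 18F-labelled cleavage product. Carotid-derived plasma input was corrected by plasma-to-blood ratio and radio-HPLC metabolite fractions. Rate constants came from two-input, three-tissue-compartment fitting of regional brain time-activity curves.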

The conditions of data set [3]: up to 3 hours post radiotracer administration; ref Nishii et al., 2011; cited from earlier work.
Data set [4] can be described thus: Radioactivity and radiolabeled metabolites in blood plasma. In kind it is in vivo, rhesus macaques. Put shortly: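 Macaques received atropine and ketamine i.m., then isoflurane 1–3% in oxygen. Tracer was given i.v. via saphenous vein, and venous blood (0.5 mL) was drawn at 0, 1, 2, 3, 5, 10 and 30 min. Whole blood and plasma were gamma counted. Heparinized plasma was extracted with 3 volumes acetonitrile and run on radio-HPLC. Parent and metabolite fractions came from peak areas, expressed as %ID/mL.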

The conditions of data set [5]: at 30 min after the radiotracer administration; ref Nishii R, 2007; cited from earlier work.
For another data set, the system named is class IIa HDACs. In kind it is biochemical. Conditions: non-radiolabeled FAHA; 10 ng enzyme, 30 min at 30°C.
Setting [6] is: ref Hendricks, et al 2011, Zeglis.

With `O=C(CCCCCCC(=O)Nc1ccccc1)NO` [SAHA, vorinostat], the “effect on circulation half-time and AUC of [18F]FAHA” value in the data set on HDAC class IIa enzymes is “dose-dependent log-linear increase”.
Regarding `Nc1ccccc1NC(=O)c1ccc(CN[11C](=O)OCc2cccnc2)cc1` [[^11C]MS-275], in data set [1] (ref Hooker, et al 2010), the “accumulation in the brain (PET)” value was “did not accumulate in the brain” and the “blood-brain barrier (BBB) permeability” value is recorded as “poor”.
As to `O=C(O)C[18F]` [[^18F]FACE, [^18F]fluoroacetate], the brain-to-muscle concentration ratio in data set [2] (30 min post injection) was 0.78±0.28. Moreover, in data set [2] (30 min post injection), the “whole brain-to-blood concentration ratio” value was found to be 0.55±0.18. In addition, the “k1 (influx rate constant)” value was determined as 0.020 ± 0.035 in data set [2] (Amygdala); 0.055 ± 0.054 in data set [2] (Cerebellum); 0.021 ± 0.034 in data set [2] (Hippocampus); 0.019 ± 0.045 in data set [2] (Inferior colliculus); 0.056 ± 0.052 in data set [2] (Nucleus accumbens); 0.021 ± 0.044 in data set [2] (Peri-aqueductal gray). The “k1 (influx rate constant)” value in data set [2] (Putamen) is 0.024 ± 0.033; in data set [2] (Temporal cortex) it was 0.016 ± 0.046; in data set [2] (Thalamus), 0.020 ± 0.482; in data set [2] (White matter), 0.015 ± 0.019; in data set [2] (Whole brain), 0.045 ± 0.034. Also, the “k2 (efflux rate constant)” value was found to be 0.088 ± 0.063 in data set [2] (Amygdala); 0.202 ± 0.125 in data set [2] (Cerebellum); 0.118 ± 0.031 in data set [2] (Hippocampus); 0.034 ± 0.024 in data set [2] (Inferior colliculus); 0.179 ± 0.146 in data set [2] (Nucleus accumbens); 0.050 ± 0.034 in data set [2] (Peri-aqueductal gray). Further, the “k2 (efflux rate constant)” value is 0.059 ± 0.063 in data set [2] (Putamen); 0.037 ± 0.014 in data set [2] (Temporal cortex); 0.048 ± 0.067 in data set [2] (Thalamus); 0.089 ± 0.103 in data set [2] (White matter); 0.170 ± 0.145 in data set [2] (Whole brain). The k3 rate constant in data set [2] (Amygdala) is reported as 0.047 ± 0.040; in data set [2] (Cerebellum) it was 0.044 ± 0.066; in data set [2] (Hippocampus) it was 0.054 ± 0.039; in data set [2] (Inferior colliculus) it was 0.022 ± 0.021; in data set [2] (Nucleus accumbens), 0.025 ± 0.034; in data set [2] (Peri-aqueductal gray), 0.026 ± 0.023. Besides, the k3 rate constant in data set [2] (Putamen) was determined as 0.026 ± 0.031; in data set [2] (Temporal cortex) it was 0.033 ± 0.018; in data set [2] (Thalamus), 0.022 ± 0.022; in data set [2] (White matter), 0.029 ± 0.022; in data set [2] (Whole brain) it was 0.033 ± 0.065. Besides, the “efflux rate constant k2FACE relative to that of [18F]FAHA” value in data set [2] (fold less than [18F]FAHA) is on record as 4 to 10 fold. The “[18F]fluorocitrate anabolite in blood” value in data set [3] is “not detectable”. In addition, the “[18F]fluoride in blood plasma” value in data set [4] (30 min post [18F]FACE administration) was < 2 % of total radioactivity. For the same molecule, the “Partition of [18F]FACE-derived radioactivity in blood between RBCs and plasma” value in data set [4] (rhesus monkey, in vivo) stood at 70.2±8.4%.
Consider `O=C(C[18F])NCCCCCC(=O)Nc1ccccc1` [[^18F]FAHA, 6-([^18F]fluoroacetamido)-1-hexanoicanilide], for which the “k1 (influx rate constant)” value in data set [2] (Amygdala) was 0.512 ± 0.1283; in data set [2] (Cerebellum), 0.645 ± 0.2594; in data set [2] (Hippocampus), 0.595 ± 0.071; in data set [2] (Inferior colliculus), 0.706 ± 0.2366; in data set [2] (Nucleus accumbens), 0.626 ± 0.5812; in data set [2] (Peri-aqueductal gray), 0.619 ± 0.2961. Further, the “k1 (influx rate constant)” value in data set [2] (Putamen) was 0.708 ± 0.3726; in data set [2] (Temporal cortex), 0.438 ± 0.2453; in data set [2] (Thalamus) it was 0.765 ± 0.4308; in data set [2] (White matter), 0.463 ± 0.2052; in data set [2] (Whole brain) it was 0.424 ± 0.2637. Also, the “k2 (efflux rate constant)” value in data set [2] (Amygdala) amounted to 0.493 ± 0.118; in data set [2] (Cerebellum) it was 1.001 ± 0.475; in data set [2] (Hippocampus), 0.883 ± 0.738; in data set [2] (Inferior colliculus), 0.644 ± 0.312; in data set [2] (Nucleus accumbens) it was 1.181 ± 1.6532; in data set [2] (Peri-aqueductal gray), 0.554 ± 0.256. The “k2 (efflux rate constant)” value in data set [2] (Putamen) was 0.731 ± 0.617; in data set [2] (Temporal cortex), 0.558 ± 0.2452; in data set [2] (Thalamus), 0.604 ± 0.365; in data set [2] (White matter), 0.810 ± 0.269; in data set [2] (Whole brain) it was 0.611 ± 0.5713. For the same molecule, the k3 rate constant in data set [2] (Amygdala) was determined as 0.259 ± 0.093; in data set [2] (Cerebellum), 0.380 ± 0.279; in data set [2] (Hippocampus) it was 0.279 ± 0.213; in data set [2] (Inferior colliculus) it was 0.267 ± 0.108; in data set [2] (Nucleus accumbens), 0.401 ± 0.296; in data set [2] (Peri-aqueductal gray) it was 0.236 ± 0.088. Further, the k3 rate constant was found to be 0.328 ± 0.079 in data set [2] (Putamen); 0.158 ± 0.056 in data set [2] (Temporal cortex); 0.192 ± 0.032 in data set [2] (Thalamus); 0.187 ± 0.135 in data set [2] (White matter); 0.192 ± 0.222 in data set [2] (Whole brain). In addition, in data set [2] (whole brain), the “whole brain Ki of [18F]FAHA relative to Ki of [18F]FACE” value is recorded as “about 50 fold”. The “accumulation of [18F]FAHA in the brain” value in data set [5] was “significant accumulation”. In addition, in data set [4] (by 30 min post injection), the “fraction of [18F]FAHA catabolized to [18F]FACE in blood plasma” value is “almost all”. For the same molecule, in the data set on class IIa HDACs, the “Kcat values for class IIa HDACs compared with other classes of HDACs” value is “two orders of magnitude higher”.
Consider `O=C(CCCCCCC(=O)Nc1ccc([18F])cc1)NO` [[^18F]SAHA, [^18F]suberoylanilide hydroxamic acid], for which, in data set [1] (setting [6]), the “accumulation in the brain (PET)” value is on record as “did not accumulate in the brain” and the “washout from the brain” value is listed as “excessive washout”.
